From ChEMBL document CHEMBL4825764, “Flavonoid Monomers as Potent, Nontoxic, and Selective Modulators of the Breast Cancer Resistance Protein (ABCG2)” (J Med Chem, 2021)

Key:
[1] = target: T1, Broad substrate specificity ATP-binding cassette transporter ABCG2 (Homo sapiens, UniProt Q9UNQ0); assay: Inhibition of BCRP (unknown origin) expressed in HEK293/R2 cells assessed as fold increase in mitoxantrone accumulation at 1 uM after 4 days by flow cytometry analysis; format: cell-based; settings: hek293/r2, 96 h, time 4 day
T1 sequence (Q9UNQ0 whole entry): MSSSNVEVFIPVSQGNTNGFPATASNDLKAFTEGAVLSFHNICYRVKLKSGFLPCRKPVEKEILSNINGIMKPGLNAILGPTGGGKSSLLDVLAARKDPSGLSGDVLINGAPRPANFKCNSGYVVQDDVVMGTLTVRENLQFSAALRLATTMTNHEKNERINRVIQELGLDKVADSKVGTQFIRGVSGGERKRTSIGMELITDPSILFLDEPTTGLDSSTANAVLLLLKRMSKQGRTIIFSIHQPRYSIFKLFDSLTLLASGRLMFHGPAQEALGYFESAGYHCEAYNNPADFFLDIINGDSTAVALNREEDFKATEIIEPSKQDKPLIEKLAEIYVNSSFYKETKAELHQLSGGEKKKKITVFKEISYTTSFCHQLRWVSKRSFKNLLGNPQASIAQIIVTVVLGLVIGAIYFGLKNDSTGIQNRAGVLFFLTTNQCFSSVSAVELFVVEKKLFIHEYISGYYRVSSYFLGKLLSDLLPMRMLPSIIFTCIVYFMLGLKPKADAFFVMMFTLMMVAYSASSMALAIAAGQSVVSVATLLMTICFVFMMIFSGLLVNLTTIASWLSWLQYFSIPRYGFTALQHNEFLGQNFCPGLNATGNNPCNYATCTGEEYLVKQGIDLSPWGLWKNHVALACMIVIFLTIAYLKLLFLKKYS
In short: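 HEK293/R2 cells were treated 4 days at 37 °C with 1 μM modulator or 0.1% DMSO, washed, then given the mitoxantrone accumulation assay with flow cytometry read-out. Data are relative to DMSO, N = 5 independent experiments.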

[2] = system: L929; assay: Cytotoxicity against mouse L929 cells assessed as reduction in cell viability; format: cell-based
[3] = species on record: Homo sapiens; assay: Selectivity index, ratio of EC50 for inhibition of MRP1 (unknown origin) expressed in 2008/MRP1 cells assessed as reversal of doxorubicin resistance to EC50 for inhibition of BCRP (unknown origin) transfected in HEK293/R2 cells assessed as reversal of topotecan resistance; format: cell-based
In short: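 Selectivity index is the EC50 against the other transporter's line divided by the EC50 in the BCRP line. All values come from 5-day MTS reversal assays. These use topotecan in HEK293/R2 (0–2000 nM) or MCF7-MX100 (0–100 μM), doxorubicin in 2008/MRP1, and paclitaxel in LCC6MDR, each with modulator at 0–1000 nM.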

[4] = species on record: Homo sapiens; assay: Selectivity index, ratio of EC50 for inhibition of MRP1 (unknown origin) expressed in 2008/MRP1 cells assessed as reversal of mitoxantrone resistance to EC50 for inhibition of BCRP (unknown origin) expressed in HEK293/R2 cells assessed as reversal of mitoxantrone resistance; format: cell-based
In short: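 Selectivity index is the EC50 in 2008/MRP1 or LCC6MDR divided by the EC50 in HEK293/R2. All three lines were measured by 5-day mitoxantrone co-incubation with modulator, with MTS/PMS read-out at 490 nm.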

[5] = target: T1, Broad substrate specificity ATP-binding cassette transporter ABCG2; assay: Inhibition of BCRP (unknown origin) expressed in human HEK293/R2 cells assessed as increase in intracellular mitoxantrone accumulation by measuring fold change at 2 uM after 2 hrs in presence of mitoxantrone by flow cytometry analysis relative to control; format: cell-based; settings: hek293/r2, 2 h
In short: (§1)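 5 × 10^5 HEK293/pcDNA3.1 or HEK293/R2 cells in 1 mL were incubated 2 hr at 37 °C with 50 μM topotecan or 5 μM mitoxantrone plus 1 or 2 μM modulator, with DMSO as the vehicle control. Cells were washed in cold PBS and resuspended in FACS buffer. Flow cytometry read FL1 (topotecan) or FL4 (mitoxantrone) over 50,000 events, normalized to wild-type cells.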

[6] = target: T1, Broad substrate specificity ATP-binding cassette transporter ABCG2; assay: Inhibition of BCRP (unknown origin) expressed in wild type HEK293/pcDNA3.1 cells assessed as increase in intracellular topotecan accumulation at 1 to 2 uM after 2 hrs in presence of topotecan by flow cytometry analysis relative to control; format: cell-based; settings: hek293, 2 h, dose 1-2 µM; in short: as §1
[7] = target: T2, BCRP (ABCG2) ATPase (Homo sapiens, UniProt Q9UNQ0); assay: Effect on vanadate sensitive BCRP ATPase activity in human S1-M1-80 cell membranes preincubated for 30 mins followed by ATP addition and measured after 1 hr by colorimetric assay
T2 sequence (Q9UNQ0 whole entry): T1 sequence (Q9UNQ0 whole entry)

SMILES: COC(=O)c1cccc(COc2c(-c3ccc(OCCCCc4cn(Cc5ccccc5)nn4)cc3)oc3ccccc3c2=O)c1
- fold change (FC) [1]: 3.8
- IC50 [2]: > 100 µM
- Ratio EC50 [3]: 143
- Ratio EC50 [4]: 68
- fold change (FC) [5]: 5.7
- inhibition (INH) [6]: Not Active
- activity at 1 h [7]: 120%
